Compound activity as filed in PubChem.
This is a sample that favours compounds with a hit; in the whole collection about 8.7% have one here.
E coli WT exp: E. coli BW25113 growth inhibition, expanded screen; AID 710; OD600 absorbance; growth inhibition, % at 100 µM; actives 0.15% (n = 98,000);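 active means growth inhibition above about 50% at one test dose, limit read from the data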;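 further: growth measured after 20 h incubation at 37 °C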
PostGolgi yeast: growth inhibition of a yeast mutant, post-Golgi transport screen; post-Golgi transport phenotypic cell assay; inhibition, % at 10 µM; actives 0.9% (n = 98,000);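 further: yeast cells grown in 1536-well plates; yeast grown about 18 h at 30C before absorbance read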
PostGolgi ctrl: inhibits growth of the yeast control strain. actives 5% (n = 98,000). inhibition, % at 10 µM. efflux-deficient yeast background strain, growth absorbance A615, 16 h. AID 738
Cav3 T inh: inhibitors of human Cav3.2 T-type calcium channel. actives 4% (n = 100,000). Cav3.2-expressing cells, Fluo-4 calcium fluorescence FDSS; hits give low values. B-score at 10 µM;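 active means single-dose well whose peak fluorescence ratio is a statistical outlier from its plate by either plate-standardised score or position-corrected B-score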
Ecoli tolC: blocks growth of E. coli BW25113 tolC mutant; growth inhibition, % at 10 µM (by protocol); OD615; actives 2.2% (n = 65,000); AID 573;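 active means growth inhibition at or above a cutoff equal to the mean over every tested compound plus 3 SD, cut at about 60% in these data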;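 further: growth measured after 20 h incubation at 37 °C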
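Test system: E. coli BW25113 ΔtolC::kan bacteria; incubation: 37 °C, 20 h exposure; medium: LB broth supplemented with 50 µg/mL kanamycin; read-out basis: percent growth inhibition; signal: A615 absorbance measurement; compound: 10 µM final, single dose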
Pyk2 oligo antag: blocks oligomerization of human Pyk2 in cells; Q293 cells, Pyk2 FERM NanoBiT luminescence; hits give low values; z-score (the deposit names both 25 µM and 10 µM); actives 0.83% (n = 99,000); AID 1347419;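 active means Z-score of -3 or lower, scaled per plate to the spread of control and sample wells; inactive means z-score above -3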;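 further: negative z-score means lost luminescence so less FERM oligomerization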
A number is an active result; n = inactive; x = no result shown. Unless noted, no stated cut-off is given here; in the data, active means inhibition above about 30%; inactive means the rest.

SMILES	E coli WT exp	PostGolgi yeast	PostGolgi ctrl	Cav3 T inh	Ecoli tolC	Pyk2 oligo antag
CCC(NC(=O)Nc1nnc(C(F)(F)F)s1)(C(F)(F)F)C(F)(F)F	58	n	n	-7.8	n	n
CCC1SC2=NC(C)=C(C(=O)OC)C(c3ccc(C)cc3)N2C1=O (stereo not drawn)	n	n	42.4	n	n	n
CN1C(=O)COc2ccc(C(=O)c3oc4ccccc4c3-c3cnc4c(c3)COc3ccccc3-4)cc21	x	x	x	n	x	x
Cc1ccc(C(=O)N/N=C/c2nc3ccccc3n2C)cc1	n	n	n	n	x	n
CN1C(=O)C2(Nc3ccccc3-c3nc4ccccc4n32)c2ccccc21 (stereo not drawn)	n	n	n	n	n	n
Cc1cc(/C=N/n2cnnc2)c(C)n1-c1ccc(OCc2ccccc2F)cc1	n	n	65	n	n	n
O=[N+]([O-])c1ccc(Sc2nc3ccccc3o2)c([N+](=O)[O-])c1	n	n	91	n	x	n
COc1cc(/C=C/C(=O)Nc2cc(C(F)(F)F)ccc2Cl)cc(OC)c1OC	n	n	n	-5.2	x	n
CCC(CC)C(=O)OCC(=O)Nc1ccc(S(=O)(=O)N2CCOCC2)cc1OC	n	n	n	n	x	n
COc1cccc(N/C(N)=N/c2nc(C(F)(F)F)cc(=O)[nH]2)c1	x	x	x	x	x	n
COCCn1c(SCC(=O)c2ccc(CNC(C)=O)o2)nc2ccccc2c1=O	n	n	n	n	n	n
COc1ccccc1N1CCN(C(=O)COc2ccc(Cl)cc2)CC1	n	n	n	n	n	n
Cc1ccc(Nc2nc(CSc3nnnn3C)cs2)cc1	n	n	n	n	n	n
COc1ccc(NC(=O)NCCN2CCN(c3cccc(Cl)c3)CC2)cc1	n	43	42	n	n	x
Cc1ccc2c(CSc3nc4ccccc4c(=O)n3CCCO)cc(=O)oc2c1C	n	n	31.7	x	x	n
O=S(=O)(NC1CC2CCC1C2)c1ccc2c(c1)OCCO2 (stereo not drawn)	n	n	55.1	n	n	n
CCc1ccc(N/C(SCc2cccc(F)c2)=C(/C#N)C(=O)NCc2ccco2)cc1	n	n	n	-3.6	n	n
N#Cc1c(N)nc2c(c1-c1ccc3c(c1)OCO3)CCCCCC2	n	n	n	n	n	n
CCN(C(=O)c1cnc(N2CCN(c3ncccn3)CC2)c2ccccc12)c1cccc(Cl)c1	n	n	n	-6.63	n	-3.3
Clc1ccc(-c2nc3cnccn3c2NC2CCCC2)cc1	n	n	31	-5	x	n
CC1(OC(=O)C2CCCC2)C(=O)C=C2C=C(C3CC3)OC=C2C1=O (stereo not drawn)	x	x	x	n	x	x
COc1ccc(CCn2c(-c3ccco3)nc3nc4ccccc4nc32)cc1	n	n	n	n	n	n
COCCCNC(=S)NNC(=O)c1cccnc1	n	n	n	n	x	n
CCOC(=O)C1Cn2c(nc3c(c2=O)C(C)(C)Cc2ccccc2-3)S1 (stereo not drawn)	n	n	32	-6.4	n	n
CC1CCc2nc(NC(=O)c3cc(C(C)(C)C)nn3C)sc2C1 (stereo not drawn)	x	x	x	x	67.0	x
SMILES	E coli WT exp	PostGolgi yeast	PostGolgi ctrl	Cav3 T inh	Ecoli tolC	Pyk2 oligo antag
O=C(Nc1ccc(S(=O)(=O)N2CCCCCC2)cc1)c1ccc(Br)o1	n	n	n	-3.2	n	n
CCOC(=O)CN1C(=O)C(Sc2n[nH]c(-c3ccc(O)cc3)n2)CCc2ccccc21 (stereo not drawn)	n	n	n	-6.5	x	n
CN(C(=O)Nc1ccc(Cl)cc1Cl)[C@H]1c2cc(Br)ccc2OC[C@H]1CO	n	n	81	n	x	n
CC1CCCC(NC(=O)Cn2cc3c(n2)CCCCC3)C1C (stereo not drawn)	n	n	n	n	n	x
COC(=O)c1cc(OC)c(OC)cc1NC(=O)c1cc(C)on1	x	x	x	x	n	x
CC1CC(C)CN(C(=O)CSCC(=O)Nc2nc(-c3cccs3)cs2)C1 (stereo not drawn)	n	n	72	x	n	x
Cc1ccc(C2=CC(c3ccc(C)cc3)n3ncnc3N2)cc1 (stereo not drawn)	x	x	x	n	x	x
COc1cccc(CN(CC(=O)NC2CCCC2)C(=O)Cn2nnc(-c3cccs3)n2)c1	n	n	n	n	x	n
COc1nn(CC(=O)N2N=C(C(F)F)CC2(O)C(F)F)cc1[N+](=O)[O-] (stereo not drawn)	x	x	x	n	x	n
CC(=O)N1CCN(C(=O)COc2ccc(Br)cc2)CC1	n	n	n	n	n	n
COc1cccc(C(=O)SC2=NCCS2)c1	n	n	n	n	n	n
O=C(CN1CCN(S(=O)(=O)c2ccccc2)CC1)Nc1ccc(Cl)c(Cl)c1	n	n	n	-3.7	x	n
COc1cccc(N(C(=O)CNC(=O)c2ccco2)C(C(=O)NC2CCCCC2)c2ccncc2)c1 (stereo not drawn)	n	n	37.9	n	n	n
c1ccc(CC2CCN(c3nnnn3-c3ccccc3)CC2)cc1	n	n	32	x	76	n
